{"source": "ChEMBL document CHEMBL5303300", "about": "“EUbOPEN Chemogenomics Library - Multiplex” (2023)", "test_system": "U2OS", "experiment": "Multiplex assay against U2OS", "type": "toxicity, cell-based", "details": "human, number of replicates 2", "summary_of_the_method": "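Per cents of healthy-nucleus cells form the tubulin, mitochondrial-mass and membrane-permeability phenotype values. Live cells were stained at seeding with Hoechst33342, BioTracker Green Microtubule Cytoskeleton Dye, MitoTracker Red and Annexin V Alexa Fluor 680. After compound addition they were imaged on a CQ1 microscope at 37°C and 5% CO2, and CellPathfinder machine-learning gating split them into Hoechst high-intensity objects or normal cells, normal cells into healthy, pyknosed or fragmented nuclei, and pyknosed cells into mitotic or apoptotic.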", "key": {"[1]": {"details": "12 h, 1 µM, compound concentration 1 uM"}, "[2]": {"details": "12 h, 10 µM, compound concentration 10 uM"}, "[3]": {"details": "24 h, 1 µM, compound concentration 1 uM"}, "[4]": {"details": "24 h, 10 µM, compound concentration 10 uM"}, "[5]": {"details": "48 h, 1 µM, compound concentration 1 uM"}, "[6]": {"details": "48 h, 10 µM, compound concentration 10 uM"}}, "note": "Where “and” joins values, the source holds several entries; their conditions need not be identical. Equal entries are not always repeated."}
{"molecule": "COc1nc2ccc([C@@](O)(c3ccc(Cl)cc3)c3cncn3C)cc2c(Cl)c1Cc1ccc(-n2cccn2)cc1", "note": "[JNJ-53721590]", "values": [{"measurement": "Population Healthy Nuclei (%)", "setting": "[1]", "value": "56% and 85%"}, {"measurement": "Population Hoechst High Intensity Objects (%)", "setting": "[1]", "value": 0, "unit": "%"}, {"measurement": "Population Membrane Permeable-Phenotype (%)", "setting": "[1]", "value": "5% and 1%"}, {"measurement": "Population Mitochondria Different-Phenotype (%)", "setting": "[1]", "value": "0% and 20%"}, {"measurement": "Population Normal (%)", "setting": "[1]", "value": 100, "unit": "%"}, {"measurement": "Population Pyknosed Nuclei (%)", "setting": "[1]", "value": "16% and 10%"}, {"measurement": "Population Tubulin-Different-Phenotype (%)", "setting": "[1]", "value": "23% and 37%"}, {"measurement": "Population Apoptotic (%)", "setting": "[2]", "value": "74% and 57%"}, {"measurement": "Population Fragmented Nuclei (%)", "setting": "[2]", "value": "2% and 12%"}, {"measurement": "Population Healthy Nuclei (%)", "setting": "[2]", "value": "82% and 74%"}, {"measurement": "Population Hoechst High Intensity Objects (%)", "setting": "[2]", "value": 0, "unit": "%"}, {"measurement": "Population Membrane Permeable-Phenotype (%)", "setting": "[2]", "value": "29% and 21%"}, {"measurement": "Population Mitochondria Different-Phenotype (%)", "setting": "[2]", "value": "28% and 56%"}, {"measurement": "Population Mitotic Cells (%)", "setting": "[2]", "value": "25% and 42%"}, {"measurement": "Population Normal (%)", "setting": "[2]", "value": "99% and 100%"}, {"measurement": "Population Pyknosed Nuclei (%)", "setting": "[2]", "value": "14% and 12%"}, {"measurement": "Population Tubulin-Different-Phenotype (%)", "setting": "[2]", "value": "89% and 97%"}, {"measurement": "Population Apoptotic (%)", "setting": "[3]", "value": "50% and 62%"}, {"measurement": "Population Fragmented Nuclei (%)", "setting": "[3]", "value": "20% and 0%"}, {"measurement": "Population Healthy Nuclei (%)", "setting": "[3]", "value": "45% and 85%"}, {"measurement": "Population Hoechst High Intensity Objects (%)", "setting": "[3]", "value": 0, "unit": "%"}, {"measurement": "Population Membrane Permeable-Phenotype (%)", "setting": "[3]", "value": "0% and 1%"}, {"measurement": "Population Mitochondria Different-Phenotype (%)", "setting": "[3]", "value": "6% and 17%"}, {"measurement": "Population Mitotic Cells (%)", "setting": "[3]", "value": "50% and 37%"}, {"measurement": "Population Normal (%)", "setting": "[3]", "value": "100% and 99%"}, {"measurement": "Population Pyknosed Nuclei (%)", "setting": "[3]", "value": "34% and 13%"}, {"measurement": "Population Tubulin-Different-Phenotype (%)", "setting": "[3]", "value": "25% and 42%"}, {"measurement": "Population Apoptotic (%)", "setting": "[4]", "value": "79% and 36%"}, {"measurement": "Population Fragmented Nuclei (%)", "setting": "[4]", "value": "3% and 12%"}, {"measurement": "Population Healthy Nuclei (%)", "setting": "[4]", "value": "78% and 64%"}, {"measurement": "Population Hoechst High Intensity Objects (%)", "setting": "[4]", "value": 0, "unit": "%"}, {"measurement": "Population Membrane Permeable-Phenotype (%)", "setting": "[4]", "value": "34% and 35%"}, {"measurement": "Population Mitochondria Different-Phenotype (%)", "setting": "[4]", "value": "43% and 54%"}, {"measurement": "Population Normal (%)", "setting": "[4]", "value": "99% and 100%"}, {"measurement": "Population Pyknosed Nuclei (%)", "setting": "[4]", "value": "18% and 22%"}, {"measurement": "Population Tubulin-Different-Phenotype (%)", "setting": "[4]", "value": 93, "unit": "%"}, {"measurement": "Population Apoptotic (%)", "setting": "[5]", "value": "70% and 81%"}, {"measurement": "Population Healthy Nuclei (%)", "setting": "[5]", "value": "86% and 54%"}, {"measurement": "Population Hoechst High Intensity Objects (%)", "setting": "[5]", "value": 0, "unit": "%"}, {"measurement": "Population Mitochondria Different-Phenotype (%)", "setting": "[5]", "value": "9% and 13%"}, {"measurement": "Population Mitotic Cells (%)", "setting": "[5]", "value": "29% and 18%"}, {"measurement": "Population Normal (%)", "setting": "[5]", "value": "99% and 100%"}, {"measurement": "Population Pyknosed Nuclei (%)", "setting": "[5]", "value": "10% and 26%"}, {"measurement": "Population Apoptotic (%)", "setting": "[6]", "value": "64% and 85%"}, {"measurement": "Population Healthy Nuclei (%)", "setting": "[6]", "value": "47% and 65%"}, {"measurement": "Population Hoechst High Intensity Objects (%)", "setting": "[6]", "value": 0, "unit": "%"}, {"measurement": "Population Membrane Permeable-Phenotype (%)", "setting": "[6]", "value": "57% and 47%"}, {"measurement": "Population Mitochondria Different-Phenotype (%)", "setting": "[6]", "value": "48% and 34%"}, {"measurement": "Population Mitotic Cells (%)", "setting": "[6]", "value": "35% and 14%"}, {"measurement": "Population Normal (%)", "setting": "[6]", "value": "100% and 99%"}, {"measurement": "Population Pyknosed Nuclei (%)", "setting": "[6]", "value": "24% and 26%"}, {"measurement": "Population Tubulin-Different-Phenotype (%)", "setting": "[6]", "value": "96% and 90%"}]}
{"molecule": "Cc1cccc(S(=O)(=O)N(C)[C@H](C)CCN2CCC(C)CC2)c1.Cl", "values": [{"measurement": "Population Apoptotic (%)", "setting": "[1]", "value": "72% and 100%"}, {"measurement": "Population Fragmented Nuclei (%)", "setting": "[1]", "value": "5% and 14%"}, {"measurement": "Population Healthy Nuclei (%)", "setting": "[1]", "value": "84% and 82%"}, {"measurement": "Population Hoechst High Intensity Objects (%)", "setting": "[1]", "value": 0, "unit": "%"}, {"measurement": "Population Membrane Permeable-Phenotype (%)", "setting": "[1]", "value": 0, "unit": "%"}, {"measurement": "Population Mitochondria Different-Phenotype (%)", "setting": "[1]", "value": 0, "unit": "%"}, {"measurement": "Population Normal (%)", "setting": "[1]", "value": 100, "unit": "%"}, {"measurement": "Population Pyknosed Nuclei (%)", "setting": "[1]", "value": "10% and 2%"}, {"measurement": "Population Apoptotic (%)", "setting": "[2]", "value": 50, "unit": "%"}, {"measurement": "Population Healthy Nuclei (%)", "setting": "[2]", "value": "53% and 89%"}, {"measurement": "Population Hoechst High Intensity Objects (%)", "setting": "[2]", "value": 0, "unit": "%"}, {"measurement": "Population Membrane Permeable-Phenotype (%)", "setting": "[2]", "value": 0, "unit": "%"}, {"measurement": "Population Mitochondria Different-Phenotype (%)", "setting": "[2]", "value": "0% and 1%"}, {"measurement": "Population Mitotic Cells (%)", "setting": "[2]", "value": 50, "unit": "%"}, {"measurement": "Population Normal (%)", "setting": "[2]", "value": 100, "unit": "%"}, {"measurement": "Population Tubulin-Different-Phenotype (%)", "setting": "[2]", "value": "42% and 46%"}, {"measurement": "Population Apoptotic (%)", "setting": "[3]", "value": "41% and 14%"}, {"measurement": "Population Fragmented Nuclei (%)", "setting": "[3]", "value": "4% and 10%"}, {"measurement": "Population Healthy Nuclei (%)", "setting": "[3]", "value": "83% and 71%"}, {"measurement": "Population Hoechst High Intensity Objects (%)", "setting": "[3]", "value": 0, "unit": "%"}, {"measurement": "Population Membrane Permeable-Phenotype (%)", "setting": "[3]", "value": "1% and 0%"}, {"measurement": "Population Mitochondria Different-Phenotype (%)", "setting": "[3]", "value": 0, "unit": "%"}, {"measurement": "Population Mitotic Cells (%)", "setting": "[3]", "value": "58% and 85%"}, {"measurement": "Population Normal (%)", "setting": "[3]", "value": 100, "unit": "%"}, {"measurement": "Population Pyknosed Nuclei (%)", "setting": "[3]", "value": "11% and 17%"}, {"measurement": "Population Apoptotic (%)", "setting": "[4]", "value": "80% and 54%"}, {"measurement": "Population Healthy Nuclei (%)", "setting": "[4]", "value": "54% and 91%"}, {"measurement": "Population Hoechst High Intensity Objects (%)", "setting": "[4]", "value": 0, "unit": "%"}, {"measurement": "Population Membrane Permeable-Phenotype (%)", "setting": "[4]", "value": "0% and 2%"}, {"measurement": "Population Mitochondria Different-Phenotype (%)", "setting": "[4]", "value": "0% and 1%"}, {"measurement": "Population Mitotic Cells (%)", "setting": "[4]", "value": "20% and 45%"}, {"measurement": "Population Normal (%)", "setting": "[4]", "value": 100, "unit": "%"}, {"measurement": "Population Tubulin-Different-Phenotype (%)", "setting": "[4]", "value": "58% and 56%"}, {"measurement": "Population Apoptotic (%)", "setting": "[5]", "value": "59% and 46%"}, {"measurement": "Population Fragmented Nuclei (%)", "setting": "[5]", "value": "2% and 12%"}, {"measurement": "Population Healthy Nuclei (%)", "setting": "[5]", "value": "89% and 68%"}, {"measurement": "Population Hoechst High Intensity Objects (%)", "setting": "[5]", "value": 0, "unit": "%"}, {"measurement": "Population Membrane Permeable-Phenotype (%)", "setting": "[5]", "value": "2% and 0%"}, {"measurement": "Population Mitochondria Different-Phenotype (%)", "setting": "[5]", "value": 0, "unit": "%"}, {"measurement": "Population Mitotic Cells (%)", "setting": "[5]", "value": "40% and 53%"}, {"measurement": "Population Normal (%)", "setting": "[5]", "value": 100, "unit": "%"}, {"measurement": "Population Pyknosed Nuclei (%)", "setting": "[5]", "value": "8% and 18%"}, {"measurement": "Population Tubulin-Different-Phenotype (%)", "setting": "[5]", "value": "86% and 42%"}, {"measurement": "Population Apoptotic (%)", "setting": "[6]", "value": "30% and 62%"}, {"measurement": "Population Healthy Nuclei (%)", "setting": "[6]", "value": "92% and 51%"}, {"measurement": "Population Hoechst High Intensity Objects (%)", "setting": "[6]", "value": 0, "unit": "%"}, {"measurement": "Population Mitochondria Different-Phenotype (%)", "setting": "[6]", "value": 0, "unit": "%"}, {"measurement": "Population Mitotic Cells (%)", "setting": "[6]", "value": "69% and 37%"}, {"measurement": "Population Normal (%)", "setting": "[6]", "value": "99% and 100%"}, {"measurement": "Population Tubulin-Different-Phenotype (%)", "setting": "[6]", "value": "62% and 46%"}]}
